Measured values from PMC4467258 (Clinical Pharmacology in Drug Development, 2014).
Values after ≈ are worked out from the molar mass of the structure shown. Values joined by “and” are separate entries in the source; they are usually repeats but may differ in a detail not shown here. Identical values can stand only once. Like-named read-outs stand apart in the source and are kept apart here. Marks after values point to notes of the source that are not given here.

Legend:
[1] = Solubility; format: physicochemical
[2] = Safety and tolerability; format: in vivo, human
Outline: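 Open-label, randomized, 4-period balanced crossover in healthy adults (18–65 years, ≥40 kg; women of non-childbearing potential only). Single 1500-mg (free base equivalent) dose of test compound (peptide deformylase inhibitor) as IV mesylate salt solution, 60-minute infusion, fasted; 3-day washout between periods. Safety from observed AEs and changes over time in hematology, clinical chemistry, urinalysis, vital signs and ECGs, summarized descriptively.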

[3] = Biopharmaceutics Classification System characteristics; format: physicochemical; conditions: high permeability and poor solubility; no official regulatory decision yet
[4] = format: in vivo, human; conditions: for AUC(0-inf): AUC0−∞; for Tmax: median (range)
Outline: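 Open-label, randomized 4-period crossover in healthy adults (18–65 y, ≥40 kg). Each received single 1500-mg free-base-equivalent doses: 60-min IV mesylate infusion, tablet fasted or after a 490-calorie moderate-fat meal, and oral mesylate solution fasted, with 3-day washouts. Plasma sampled predose to 72 h; LC-MS/MS (5–5000 ng/mL). Noncompartmental analysis; bioavailability from oral vs IV AUC0−∞; log-transformed mixed-effects model; CVw from residual MSE.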

[5] = cited from earlier work
[6] = Fed to fasted, free base tablet
[7] = human, plasma, oral, 1500 mg, mean (SD), 1500-mg free base tablet, fasted state
[8] = human, plasma, po, 1500 mg, mean (SD), 1500-mg oral MS solution, fasted state

Cc1nc(NNC(=O)[C@H](CC2CCCC2)CN(O)C=O)c(F)c(N2CCN3CCOC[C@@H]3C2)n1 [GSK1322322]
solubility ([1]; fasted state-simulated intestinal fluid, pH 6.5, fassif): ~0.5 mg/mL (≈ 1.04 mM) | solubility ([1]; pH 3.5): 40 mg/mL (≈ 83.4 mM) | Withdrawal because of a drug-related AE (bronchospasm) ([2]; IV 1500 mg, period 3): One volunteer was withdrawn | Vital signs, chemistry, or hematology data ([2]; all treatments): No apparent trends or changes from baseline | Intensity of adverse events ([2]; all treatments, single 1500-mg doses): mild-to-moderate | Volunteers with an AE per treatment ([2]; range across the four treatments): 42–65% | Biopharmaceutics Classification System class [3]: Class 2 | Relative bioavailability, ratio of geometric least square mean Cmax (90% CI) ([4]; Fasted to MS): 0.57 (0.48, 0.69) | Tmax estimated median difference (90% CI) ([4]; Fasted to MS): 0.13 (0.00, 0.37) ^c h | Relative bioavailability, ratio of geometric least square mean AUC0−∞ (90% CI) ([4]; Fasted to MS (free base tablet fasted vs oral MS solution)): 0.62 (0.56, 0.69) | Relative bioavailability, ratio of geometric least square mean Cmax (90% CI) ([4]; Fed to MS): 0.57 (0.47, 0.68) | Tmax estimated median difference (90% CI) ([4]; Fed to MS): 0.99 (0.63, 1.74) ^d h | Relative bioavailability, ratio of geometric least square mean AUC0−∞ (90% CI) ([4]; Fed to MS (free base tablet fed vs oral MS solution)): 0.84 (0.76, 0.94) | Food effect, ratio of geometric least square mean AUC0−∞ (90% CI) [4, 6]: 1.36 (1.22, 1.51) | Food effect, ratio of geometric least square mean Cmax (90% CI) [4, 6]: 0.99 (0.82, 1.18) | Tmax estimated median difference (90% CI) [4, 6]: 0.88 (0.50, 1.25) ^e h | Relative bioavailability ([4]; free base tablet after a meal vs fasted state): 136% | Absolute bioavailability, ratio of geometric least square mean AUC0−∞ (90% CI) ([4]; free base tablet fasted vs IV, 1500 mg): 0.57 (0.51, 0.63) | Relative bioavailability ([4]; free base tablet fasted vs oral mesylate salt solution fasted): 62% | Absolute bioavailability, ratio of geometric least square mean AUC0−∞ (90% CI) ([4]; free base tablet fed vs IV, 1500 mg): 0.77 (0.69, 0.86) | Relative bioavailability ([4]; free base tablet fed vs oral mesylate salt solution fasted): 84% | Increase in AUC0−∞ with food ([4]; free base tablet, fed vs fasted state, moderate-fat/calorie meal): 36% | Vd ([4]; human, plasma, iv, 1500 mg): 69.2 L | clearance ([4]; human, plasma, iv, 1500 mg): 367 mL/min | AUC(0-inf) ([4]; human, plasma, iv, 1500 mg, mean (SD), 1500-mg IV MS solution, 60-minute infusion): 75400 ng·h/mL | Cmax ([4]; human, plasma, iv, 1500 mg, mean (SD), 1500-mg IV MS solution): 28600 ng/mL | Tmax ([4]; human, plasma, iv, 1500 mg, 1500-mg IV MS solution): 1 h | half-life ([4]; human, plasma, iv, 1500 mg, t1/2, mean (SD), 1500-mg IV MS solution): 10.3 h | AUC(0-inf) [4, 7]: 46100 ng·h/mL | AUC(0-inf) ([4]; human, plasma, oral, 1500 mg, mean (SD), 1500-mg free base tablet, fed state (moderate-fat/calorie meal)): 58900 ng·h/mL | Cmax [4, 7]: 17100 ng/mL | Cmax ([4]; human, plasma, oral, 1500 mg, mean (SD), 1500-mg free base tablet, fed state): 15500 ng/mL | Tmax ([4]; human, plasma, oral, 1500 mg, 1500-mg free base tablet, fasted state): 0.5 h | Tmax ([4]; human, plasma, oral, 1500 mg, 1500-mg free base tablet, fed state): 1.5 h | half-life ([4]; human, plasma, oral, 1500 mg, t1/2, mean (SD), 1500-mg free base tablet, fasted state): 9.4 h | half-life ([4]; human, plasma, oral, 1500 mg, t1/2, mean (SD), 1500-mg free base tablet, fed state): 8.7 h | half-life ([4]; human, plasma, other: IV or oral, 1500 mg, t1/2, range of means after single-dose IV or oral administration): 8.7 to 10.3 h | AUC(0-inf) [4, 8]: 69700 ng·h/mL | Cmax [4, 8]: 25800 ng/mL | Tmax ([4]; human, plasma, po, 1500 mg, 1500-mg oral MS solution, fasted state): 0.5 h | half-life ([4]; human, plasma, po, 1500 mg, t1/2, mean (SD), 1500-mg oral MS solution, fasted state): 9.6 h | Varea ([4]; mean (SD), 1500-mg IV MS solution): 317.2 (131.5) L | CL/F ([4]; mean (SD), 1500-mg free base tablet, fasted state): 42.6 (26.6) L/h | CL/F ([4]; mean (SD), 1500-mg free base tablet, fed state): 28.4 (9.0) L/h | CL/F ([4]; mean (SD), 1500-mg oral MS solution, fasted state): 23.8 (7.3) L/h | Absolute bioavailability, ratio of geometric least square mean AUC0−∞ (90% CI) ([4]; oral MS solution fasted vs IV, 1500 mg): 0.92 (0.82, 1.02) | CVw (within coefficient of variation) of AUC0−∞ ([4]; pooled across regimens): 22% | CVw (within coefficient of variation) of Cmax ([4]; pooled across regimens): 39% and 38.7% | Relative bioavailability fed vs fasted ([5]; free base tablet 1000 mg): 119% | Cmax ([5]; single 1500-mg IV dose, first-time-in-human IV study): 25500 ng/mL | Absolute bioavailability ([5]; tablet formulation 1500 mg, previous phase I study): 56%
